Reference: ChEMBL document CHEMBL2311383, “Discovery of piperazin-1-ylpyridazine-based potent and selective stearoyl-CoA desaturase-1 inhibitors for the treatment of obesity and metabolic syndrome” (J Med Chem, 2013)
Calls of active or inactive are those of the source. The calls are words filed in the database; no cut-off is given here.

Legend:
[1] = target: Acyl-CoA (8-3)-desaturase (Rattus norvegicus) (UniProt Q920R3); test: Inhibition of delta5 desaturase in Sprague-Dawley rat liver microsome at 10 uM; assay type: microsomes
Rattus norvegicus [2] = test: In vivo inhibition of SCD1 in Zucker-Fatty rat assessed as reduction of C18 plasma desaturation index at 1 mg/kg, po bid administered for 15 weeks; assay type: functional; settings: 2520 h
Method in brief: (§1)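 Plasma from Zucker fatty rats after 15 weeks oral 1 mg/kg twice daily. Lipids extracted by modified Folch, classes separated by TLC, hydrolyzed, derivatized and analyzed by GC against an internal standard. Desaturation index is the […] ratio for C16 and C18; n = 12, mean ± SEM.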

Rattus norvegicus [3] = test: In vivo inhibition of SCD1 in Zucker-Fatty rat assessed as reduction of C16 plasma desaturation index at 1 mg/kg, po bid administered for 15 weeks; assay type: functional; settings: 2520 h; method in brief: as §1
Rattus norvegicus [4] = test: Antiobesity activity in Zucker-Fatty rat assessed as reduction in bone mineral content at 1 mg/kg, po bid administered for 15 weeks; assay type: functional, organism-based; parameters: dose 1 mg/kg
Method in brief: (§2)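 Male Zucker fa/fa rats, 20 weeks old, chow ad libitum, 24 per group. Dosed orally twice daily (10 a.m., 4 p.m.) at 1 mg/kg for 15 weeks, suspended in 1% CMC/0.1% Tween 20/10% propylene glycol/water; vehicle controls. Body weight taken daily, change from day 0 over 12 weeks. At end: epididymal, retroperitoneal and mesenteric fat pads weighed; DEXA of carcass BMC, lean and fat mass; fat % = FM/(BMC+LM+FM); n = 12, mean ± SEM.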

Rattus norvegicus [5] = test: Antiobesity activity in Zucker-Fatty rat assessed as reduction in lean mass at 1 mg/kg, po bid administered for 15 weeks; assay type: functional, organism-based; parameters: dose 1 mg/kg; method in brief: as §2
Rattus norvegicus [6] = test: Antiobesity activity in Zucker-Fatty rat assessed as reduction in fat mass at 1 mg/kg, po bid administered for 15 weeks; assay type: functional; parameters: scale not given: the % may be the effect or the level left; method in brief: as §2
Rattus norvegicus [7] = test: Antiobesity activity in Zucker-Fatty rat assessed as reduction in body fat percentage at 1 mg/kg, po bid administered for 15 weeks relative to vehicle-treated control; assay type: functional; parameters: scale not given: the % may be the effect or the level left; method in brief: as §2
Rattus norvegicus [8] = test: Antiobesity activity in Zucker-Fatty rat assessed as reduction in combined visceral fat weight at 1 mg/kg, po bid administered for 15 weeks relative to vehicle-treated control; assay type: functional; parameters: scale not given: the % may be the effect or the level left; method in brief: as §2
Rattus norvegicus [9] = test: Antiobesity activity in Zucker-Fatty rat assessed as reduction in total body weight at 1 mg/kg, po bid administered upto 12 weeks relative to vehicle-treated control; assay type: functional; parameters: scale not given: the % may be the effect or the level left; method in brief: as §2
[10] = Clearance in Lewis rat at 1 mg/kg, iv; assay type: ADME, organism-based; parameters: dose 1 mg/kg, route intravenous; settings: in vivo
Method in brief: (§3)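 Lewis rats, IV 3 mg/kg and PO 10 mg/kg unless otherwise stated (some at PO 5 mg/kg, IV 1 mg/kg, or IV 1/PO 2 mg/kg). At least two rats IV, three rats PO, averaged. Plasma t1/2 (h), AUC 0–∞ (μM·h), Vss (L/kg), clearance ((L/h)/kg), Cmax (μM), Tmax (h), oral bioavailability (%).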

[11] = Volume of distribution at steady state in Lewis rat at 1 mg/kg, iv; assay type: ADME, organism-based; parameters: dose 1 mg/kg, route intravenous; settings: in vivo, read-out: Vdss; method in brief: as §3
[12] = Half life in Lewis rat at 1 mg/kg, iv; assay type: ADME, organism-based; parameters: dose 1 mg/kg, route intravenous; settings: in vivo; method in brief: as §3
[13] = Oral bioavailability in Lewis rat at 10 mg/kg; assay type: ADME, organism-based; settings: in vivo; method in brief: as §3
[14] = Cmax in Lewis rat at 10 mg/kg, po; assay type: ADME, organism-based; parameters: dose 10 mg/kg, route oral; settings: in vivo; method in brief: as §3
[15] = Tmax in Lewis rat at 10 mg/kg, po; assay type: ADME, organism-based; parameters: dose 10 mg/kg, route oral; settings: in vivo; method in brief: as §3
Rattus norvegicus [16] = test: In vivo inhibition of SCD1 in po dosed Lewis rat liver microsome after 4 hrs; assay type: functional
Method in brief: (§4)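 Lewis rats fed high-carbohydrate diet for one week, fasted 4 h, then dosed orally (0.1–1 mg/kg in 0.2% Tween 20/1% CMC; n = 4), killed 4 h later; ip arm 15 mg/kg once daily for two days. Liver microsomes prepared, SCD1 activity measured by tritiated water release from [9,10-3H]stearoyl-CoA. Mean ± SD of at least four rats.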

Rattus norvegicus [17] = test: In vivo inhibition of SCD1 in po dosed Lewis rat liver microsome at 0.1 to 1 mg/kg after 4 hrs; assay type: functional, organism-based; method in brief: as §4
Rattus norvegicus [18] = test: In vivo inhibition of SCD1 in Lewis rat liver microsome at 15 mg/kg, ip administered qd for 2 days; assay type: functional; settings: 48 h, route intraperitoneal; method in brief: as §4
[19] = Apparent permeability from basolateral to apical side in human Caco2 cells; assay type: ADME, cell-based; settings: Caco-2
Method in brief: (§5)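 Caco-2 monolayers; apparent permeability a-to-b and b-to-a reported in 10⁻⁶ cm/s.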

[20] = Metabolic stability in rat liver microsome after 30 mins by LC/MS/MS analysis; assay type: ADME; settings: liver microsomes, read-out: Stability
Method in brief: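 Compound incubated 30 min with rat liver microsomes; percent parent remaining by LC/MS/MS.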

[21] = Apparent permeability from apical to basolateral side in human Caco2 cells; assay type: ADME, cell-based; settings: Caco-2; method in brief: as §5
[22] = target: Acyl-CoA 6-desaturase (Rattus norvegicus) (UniProt Q9Z122); test: Inhibition of delta6 desaturase in Sprague-Dawley rat liver microsome using cis,cis-9,12-octadecadienoic acid substrate at 10 uM
Acyl-CoA desaturase 1 = target: T1, Acyl-CoA desaturase 1 (Mus musculus, UniProt P13516); test: Inhibition of SCD1 in ICR mouse liver microsome using [9,10 3H]- stearoyl-Coenzyme A substrate assessed as decreased production of tritiated water after 20 min by scintillation counting analysis
T1 sequence (P13516 whole entry): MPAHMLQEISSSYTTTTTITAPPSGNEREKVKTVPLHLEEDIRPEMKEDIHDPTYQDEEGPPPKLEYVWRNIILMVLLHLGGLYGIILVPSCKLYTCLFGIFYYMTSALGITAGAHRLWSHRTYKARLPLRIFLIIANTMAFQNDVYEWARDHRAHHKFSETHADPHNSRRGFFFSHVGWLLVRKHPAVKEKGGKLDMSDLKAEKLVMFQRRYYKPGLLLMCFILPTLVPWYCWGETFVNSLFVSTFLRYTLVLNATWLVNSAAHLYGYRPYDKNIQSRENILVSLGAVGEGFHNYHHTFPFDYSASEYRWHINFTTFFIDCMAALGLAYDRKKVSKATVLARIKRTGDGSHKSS

[23] = Clearance in Lewis rat at 3 mg/kg, iv; assay type: ADME, organism-based; parameters: dose 3 mg/kg, route intravenous; settings: in vivo; method in brief: as §3
[24] = Volume of distribution at steady state in Lewis rat at 3 mg/kg, iv; assay type: ADME, organism-based; parameters: dose 3 mg/kg, route intravenous; settings: in vivo, read-out: Vdss; method in brief: as §3
[25] = Half life in Lewis rat at 3 mg/kg, iv; assay type: ADME, organism-based; parameters: dose 3 mg/kg, route intravenous; settings: in vivo; method in brief: as §3
[26] = Oral bioavailability in Lewis rat at 5 mg/kg; assay type: ADME, organism-based; settings: in vivo; method in brief: as §3
[27] = Cmax in Lewis rat at 5 mg/kg, po; assay type: ADME, organism-based; parameters: dose 5 mg/kg, route oral; settings: in vivo; method in brief: as §3
[28] = Tmax in Lewis rat at 5 mg/kg, po; assay type: ADME, organism-based; parameters: dose 5 mg/kg, route oral; settings: in vivo; method in brief: as §3
Rattus norvegicus [29] = test: In vivo inhibition of SCD1 in Lewis rat liver microsome at 1 mg/kg, po after 4 hrs

Chain of Acyl-CoA 6-desaturase (Rattus norvegicus) (Q9Z122 whole entry, looked up): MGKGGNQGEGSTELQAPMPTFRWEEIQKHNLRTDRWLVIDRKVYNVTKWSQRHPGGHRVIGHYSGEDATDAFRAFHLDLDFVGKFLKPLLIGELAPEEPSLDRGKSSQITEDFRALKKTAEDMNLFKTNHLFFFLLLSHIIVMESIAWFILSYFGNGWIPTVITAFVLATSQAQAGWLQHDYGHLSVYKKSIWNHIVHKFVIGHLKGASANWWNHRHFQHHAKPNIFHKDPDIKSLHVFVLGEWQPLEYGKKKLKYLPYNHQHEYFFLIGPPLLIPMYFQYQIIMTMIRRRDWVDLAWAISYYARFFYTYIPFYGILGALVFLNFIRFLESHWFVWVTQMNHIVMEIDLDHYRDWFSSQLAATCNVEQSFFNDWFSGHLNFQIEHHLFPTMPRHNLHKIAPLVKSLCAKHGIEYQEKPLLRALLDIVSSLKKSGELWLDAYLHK
Chain of Acyl-CoA (8-3)-desaturase (Rattus norvegicus) (Q920R3 whole entry, looked up): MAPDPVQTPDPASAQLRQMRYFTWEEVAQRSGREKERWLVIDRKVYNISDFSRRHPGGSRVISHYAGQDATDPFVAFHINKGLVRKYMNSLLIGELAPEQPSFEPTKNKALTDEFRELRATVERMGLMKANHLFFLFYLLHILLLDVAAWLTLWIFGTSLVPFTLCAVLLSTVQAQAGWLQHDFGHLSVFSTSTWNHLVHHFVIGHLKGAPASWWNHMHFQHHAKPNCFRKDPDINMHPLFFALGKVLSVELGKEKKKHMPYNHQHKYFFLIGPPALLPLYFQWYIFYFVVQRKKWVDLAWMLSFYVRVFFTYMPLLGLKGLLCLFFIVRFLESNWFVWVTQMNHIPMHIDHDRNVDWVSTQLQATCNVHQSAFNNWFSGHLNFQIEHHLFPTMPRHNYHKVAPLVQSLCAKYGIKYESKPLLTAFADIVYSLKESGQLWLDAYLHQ

Row | Compound | inhibition [1] | bioavailability [13] | Cmax [14] | Tmax [15] | inhibition in vivo at 15 mg/kg (Rattus norvegicus [18]) | Papp B→A [19] | remaining at 0.5 h [20] | Papp A→B [21] | inhibition [22] | IC50 (Acyl-CoA desaturase 1) | clearance [23] | Vd [24] | half-life [25] | also measured
1 | O=C(NCCC1CC1)c1ccc(N2CCN(C(=O)c3cc(F)ccc3C(F)(F)F)CC2)nn1 | inactive | 49% | 900 nM | 3.3 h | > 60% | 30 ×10⁻⁶ cm/s | 74% | 30 ×10⁻⁶ cm/s | inactive | 0.014 µM |  |  |  | inhibition in vivo at 1 mg/kg (Rattus norvegicus [2]): 61%; inhibition in vivo at 1 mg/kg (Rattus norvegicus [3]): 73%; Activity (Rattus norvegicus [4]): inactive; Activity (Rattus norvegicus [5]): inactive; Activity (Rattus norvegicus [6]): 20%; Activity (Rattus norvegicus [7]): 9%; Activity (Rattus norvegicus [8]): 24%; Activity (Rattus norvegicus [9]): 36%; clearance [10]: 21.7 mL/min/kg; Vd [11]: 2.7 L/kg; half-life [12]: 1.6 h; ED50 (Rattus norvegicus [16]): 0.8 mg/kg; inhibition (Rattus norvegicus [17]): Dose-dependent effect
2 | O=C(NCCC1CC1)c1ccc(N2CCN(C(=O)c3cc(Cl)ccc3C(F)(F)F)CC2)nn1 | inactive | 30% | 500 nM | 2.3 h | > 60% | 30 ×10⁻⁶ cm/s | 69% | 32 ×10⁻⁶ cm/s | inactive | 0.012 µM | 14.3 mL/min/kg | 1.6 L/kg | 1.8 h | 
3 | O=C(NCCC1CC1)c1ccc(N2CCN(C(=O)c3ccccc3C(F)(F)F)CC2)nn1 | inactive |  |  |  | > 60% | 22 ×10⁻⁶ cm/s | 76% | 24 ×10⁻⁶ cm/s | inactive | 0.025 µM | 31.7 mL/min/kg | 2.2 L/kg | 1 h | bioavailability [26]: 46%; Cmax [27]: 900 nM; Tmax [28]: 1 h
4 | O=C(Nc1ccc(Cl)cc1)c1ccc(N2CCN(C(=O)c3ccccc3C(F)(F)F)CC2)nn1 | inactive |  |  |  |  | 2 ×10⁻⁶ cm/s | 65% | 2 ×10⁻⁶ cm/s | inactive | 0.007 µM |  |  |  | inhibition (Rattus norvegicus [29]): Active
